System: HEK-293T
Assay: Multiplex assay against HEK293T
Format: toxicity, cell-based
Settings: human
Summary of the method: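 Phenotypes for tubulin, mitochondrial mass and membrane permeability are expressed as per cents of healthy-nucleus cells. Cells were stained live at seeding with Hoechst33342, BioTracker Green Microtubule Cytoskeleton Dye, MitoTracker Red and Annexin V Alexa Fluor 680, then imaged after compound addition on a CQ1 microscope at 37°C and 5% CO2. Machine-learning gating in CellPathfinder separated Hoechst high-intensity objects from normal cells, divided normal cells by nuclear state (healthy, pyknosed, fragmented) and divided pyknosed cells into mitotic or apoptotic.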

[1] = 12 h, 1 µM, compound concentration 1 uM, replicate 1
[2] = 12 h, 1 µM, compound concentration 1 uM, replicate 2
[3] = 12 h, 10 µM, compound concentration 10 uM, replicate 1
[4] = 12 h, 10 µM, compound concentration 10 uM, replicate 2
[5] = 24 h, 1 µM, compound concentration 1 uM, replicate 1
[6] = 24 h, 1 µM, compound concentration 1 uM, replicate 2
[7] = 24 h, 10 µM, compound concentration 10 uM, replicate 1
[8] = 24 h, 10 µM, compound concentration 10 uM, replicate 2
[9] = 48 h, 1 µM, compound concentration 1 uM, replicate 1
[10] = 48 h, 1 µM, compound concentration 1 uM, replicate 2
[11] = 48 h, 10 µM, compound concentration 10 uM, replicate 1
[12] = 48 h, 10 µM, compound concentration 10 uM, replicate 2

O=c1ccc2ccc(OCCCCN3CCN(c4cccc5sccc45)CC3)cc2[nH]1 [BREXPIPRAZOLE]
Population Apoptotic (%) [1]: 44%
Population Fragmented Nuclei (%) [1]: 6%
Population Healthy Nuclei (%) [1]: 77%
Population Hoechst High Intensity Objects (%) [1]: 6%
Population Membrane Permeable-Phenotype (%) [1]: 0%
Population Mitochondria Different-Phenotype (%) [1]: 67%
Population Mitotic Cells (%) [1]: 55%
Population Normal (%) [1]: 93%
Population Pyknosed Nuclei (%) [1]: 15%
Population Tubulin-Different-Phenotype (%) [1]: 51%
Total Cell Count [1]: 392
Population Apoptotic (%) [2]: 42%
Population Fragmented Nuclei (%) [2]: 5%
Population Healthy Nuclei (%) [2]: 80%
Population Mitochondria Different-Phenotype (%) [2]: 69%
Population Mitotic Cells (%) [2]: 57%
Population Pyknosed Nuclei (%) [2]: 14%
Population Tubulin-Different-Phenotype (%) [2]: 47%
Total Cell Count [2]: 354
Population Apoptotic (%) [3]: 82%
Population Fragmented Nuclei (%) [3]: 17%
Population Healthy Nuclei (%) [3]: 43%
Population Hoechst High Intensity Objects (%) [3]: 66%
Population Membrane Permeable-Phenotype (%) [3]: 0%
Population Mitochondria Different-Phenotype (%) [3]: 97%
Population Mitotic Cells (%) [3]: 17%
Population Normal (%) [3]: 33%
Population Pyknosed Nuclei (%) [3]: 38%
Population Tubulin-Different-Phenotype (%) [3]: 81%
Total Cell Count [3]: 299
Population Apoptotic (%) [4]: 85%
Population Fragmented Nuclei (%) [4]: 10%
Population Healthy Nuclei (%) [4]: 66%
Population Hoechst High Intensity Objects (%) [4]: 41%
Population Mitochondria Different-Phenotype (%) [4]: 100%
Population Mitotic Cells (%) [4]: 14%
Population Normal (%) [4]: 59%
Population Pyknosed Nuclei (%) [4]: 23%
Population Tubulin-Different-Phenotype (%) [4]: 62%
Total Cell Count [4]: 200
Population Apoptotic (%) [5]: 41%
Population Fragmented Nuclei (%) [5]: 10%
Population Healthy Nuclei (%) [5]: 73%
Population Hoechst High Intensity Objects (%) [5]: 8%
Population Membrane Permeable-Phenotype (%) [5]: 0%
Population Mitochondria Different-Phenotype (%) [5]: 51%
Population Mitotic Cells (%) [5]: 58%
Population Normal (%) [5]: 91%
Population Pyknosed Nuclei (%) [5]: 16%
Population Tubulin-Different-Phenotype (%) [5]: 36%
Total Cell Count [5]: 501
Population Apoptotic (%) [6]: 42%
Population Fragmented Nuclei (%) [6]: 4%
Population Healthy Nuclei (%) [6]: 87%
Population Hoechst High Intensity Objects (%) [6]: 2%
Population Mitochondria Different-Phenotype (%) [6]: 52%
Population Mitotic Cells (%) [6]: 57%
Population Normal (%) [6]: 97%
Population Pyknosed Nuclei (%) [6]: 7%
Population Tubulin-Different-Phenotype (%) [6]: 35%
Total Cell Count [6]: 449
Population Apoptotic (%) [7]: 91%
Population Fragmented Nuclei (%) [7]: 12%
Population Healthy Nuclei (%) [7]: 37%
Population Hoechst High Intensity Objects (%) [7]: 68%
Population Membrane Permeable-Phenotype (%) [7]: 0%
Population Mitochondria Different-Phenotype (%) [7]: 100%
Population Mitotic Cells (%) [7]: 8%
Population Normal (%) [7]: 31%
Population Pyknosed Nuclei (%) [7]: 50%
Population Tubulin-Different-Phenotype (%) [7]: 66%
Total Cell Count [7]: 284
Population Apoptotic (%) [8]: 89%
Population Fragmented Nuclei (%) [8]: 10%
Population Healthy Nuclei (%) [8]: 59%
Population Hoechst High Intensity Objects (%) [8]: 46%
Population Mitochondria Different-Phenotype (%) [8]: 98%
Population Mitotic Cells (%) [8]: 10%
Population Normal (%) [8]: 53%
Population Pyknosed Nuclei (%) [8]: 30%
Population Tubulin-Different-Phenotype (%) [8]: 57%
Total Cell Count [8]: 180
Population Apoptotic (%) [9]: 49%
Population Fragmented Nuclei (%) [9]: 9%
Population Healthy Nuclei (%) [9]: 80%
Population Hoechst High Intensity Objects (%) [9]: 5%
Population Membrane Permeable-Phenotype (%) [9]: 0%
Population Mitochondria Different-Phenotype (%) [9]: 47%
Population Mitotic Cells (%) [9]: 50%
Population Normal (%) [9]: 94%
Population Pyknosed Nuclei (%) [9]: 10%
Population Tubulin-Different-Phenotype (%) [9]: 28%
Total Cell Count [9]: 679
Population Apoptotic (%) [10]: 48%
Population Fragmented Nuclei (%) [10]: 12%
Population Healthy Nuclei (%) [10]: 79%
Population Hoechst High Intensity Objects (%) [10]: 3%
Population Membrane Permeable-Phenotype (%) [10]: 1%
Population Mitochondria Different-Phenotype (%) [10]: 36%
Population Mitotic Cells (%) [10]: 51%
Population Normal (%) [10]: 96%
Population Pyknosed Nuclei (%) [10]: 7%
Population Tubulin-Different-Phenotype (%) [10]: 26%
Total Cell Count [10]: 644
Population Apoptotic (%) [11]: 93%
Population Fragmented Nuclei (%) [11]: 19%
Population Healthy Nuclei (%) [11]: 30%
Population Hoechst High Intensity Objects (%) [11]: 67%
Population Membrane Permeable-Phenotype (%) [11]: 0%
Population Mitochondria Different-Phenotype (%) [11]: 96%
Population Mitotic Cells (%) [11]: 6%
Population Normal (%) [11]: 32%
Population Pyknosed Nuclei (%) [11]: 50%
Population Tubulin-Different-Phenotype (%) [11]: 51%
Total Cell Count [11]: 269
Population Apoptotic (%) [12]: 89%
Population Fragmented Nuclei (%) [12]: 14%
Population Healthy Nuclei (%) [12]: 50%
Population Hoechst High Intensity Objects (%) [12]: 52%
Population Mitochondria Different-Phenotype (%) [12]: 97%
Population Mitotic Cells (%) [12]: 10%
Population Normal (%) [12]: 47%
Population Pyknosed Nuclei (%) [12]: 34%
Population Tubulin-Different-Phenotype (%) [12]: 82%
Total Cell Count [12]: 170

Cn1cc(C(=O)OCC2CCN(CCNS(C)(=O)=O)CC2)c2ccccc21
Population Apoptotic (%) [1]: 39%
Population Fragmented Nuclei (%) [1]: 5%
Population Healthy Nuclei (%) [1]: 83%
Population Hoechst High Intensity Objects (%) [1]: 7%
Population Membrane Permeable-Phenotype (%) [1]: 0%
Population Mitochondria Different-Phenotype (%) [1]: 35%
Population Mitotic Cells (%) [1]: 60%
Population Normal (%) [1]: 92%
Population Pyknosed Nuclei (%) [1]: 10%
Population Tubulin-Different-Phenotype (%) [1]: 22%
Total Cell Count [1]: 466
Population Apoptotic (%) [2]: 56%
Population Fragmented Nuclei (%) [2]: 9%
Population Healthy Nuclei (%) [2]: 76%
Population Hoechst High Intensity Objects (%) [2]: 8%
Population Mitochondria Different-Phenotype (%) [2]: 62%
Population Mitotic Cells (%) [2]: 43%
Population Normal (%) [2]: 91%
Population Pyknosed Nuclei (%) [2]: 14%
Population Tubulin-Different-Phenotype (%) [2]: 28%
Total Cell Count [2]: 248
Population Apoptotic (%) [3]: 47%
Population Fragmented Nuclei (%) [3]: 10%
Population Healthy Nuclei (%) [3]: 73%
Population Hoechst High Intensity Objects (%) [3]: 6%
Population Membrane Permeable-Phenotype (%) [3]: 0%
Population Mitochondria Different-Phenotype (%) [3]: 55%
Population Mitotic Cells (%) [3]: 52%
Population Normal (%) [3]: 93%
Population Pyknosed Nuclei (%) [3]: 15%
Population Tubulin-Different-Phenotype (%) [3]: 53%
Total Cell Count [3]: 479
Population Apoptotic (%) [4]: 43%
Population Healthy Nuclei (%) [4]: 71%
Population Hoechst High Intensity Objects (%) [4]: 10%
Population Mitochondria Different-Phenotype (%) [4]: 73%
Population Mitotic Cells (%) [4]: 56%
Population Normal (%) [4]: 89%
Population Pyknosed Nuclei (%) [4]: 18%
Population Tubulin-Different-Phenotype (%) [4]: 47%
Total Cell Count [4]: 393
Population Apoptotic (%) [5]: 29%
Population Fragmented Nuclei (%) [5]: 6%
Population Healthy Nuclei (%) [5]: 82%
Population Hoechst High Intensity Objects (%) [5]: 4%
Population Membrane Permeable-Phenotype (%) [5]: 1%
Population Mitochondria Different-Phenotype (%) [5]: 21%
Population Mitotic Cells (%) [5]: 70%
Population Normal (%) [5]: 95%
Population Pyknosed Nuclei (%) [5]: 10%
Population Tubulin-Different-Phenotype (%) [5]: 16%
Total Cell Count [5]: 650
Population Apoptotic (%) [6]: 48%
Population Fragmented Nuclei (%) [6]: 12%
Population Healthy Nuclei (%) [6]: 76%
Population Hoechst High Intensity Objects (%) [6]: 5%
Population Membrane Permeable-Phenotype (%) [6]: 0%
Population Mitochondria Different-Phenotype (%) [6]: 42%
Population Mitotic Cells (%) [6]: 51%
Population Normal (%) [6]: 94%
Population Tubulin-Different-Phenotype (%) [6]: 17%
Total Cell Count [6]: 283
Population Apoptotic (%) [7]: 35%
Population Fragmented Nuclei (%) [7]: 11%
Population Healthy Nuclei (%) [7]: 74%
Population Hoechst High Intensity Objects (%) [7]: 5%
Population Membrane Permeable-Phenotype (%) [7]: 1%
Population Mitochondria Different-Phenotype (%) [7]: 43%
Population Mitotic Cells (%) [7]: 64%
Population Normal (%) [7]: 94%
Population Pyknosed Nuclei (%) [7]: 13%
Population Tubulin-Different-Phenotype (%) [7]: 50%
Total Cell Count [7]: 587
Population Apoptotic (%) [8]: 48%
Population Fragmented Nuclei (%) [8]: 10%
Population Healthy Nuclei (%) [8]: 79%
Population Hoechst High Intensity Objects (%) [8]: 6%
Population Membrane Permeable-Phenotype (%) [8]: 0%
Population Mitochondria Different-Phenotype (%) [8]: 56%
Population Mitotic Cells (%) [8]: 51%
Population Normal (%) [8]: 93%
Population Pyknosed Nuclei (%) [8]: 9%
Population Tubulin-Different-Phenotype (%) [8]: 37%
Total Cell Count [8]: 491
Population Apoptotic (%) [9]: 25%
Population Fragmented Nuclei (%) [9]: 12%
Population Healthy Nuclei (%) [9]: 78%
Population Hoechst High Intensity Objects (%) [9]: 3%
Population Membrane Permeable-Phenotype (%) [9]: 1%
Population Mitochondria Different-Phenotype (%) [9]: 12%
Population Mitotic Cells (%) [9]: 74%
Population Normal (%) [9]: 96%
Population Pyknosed Nuclei (%) [9]: 8%
Population Tubulin-Different-Phenotype (%) [9]: 10%
Total Cell Count [9]: 1090
Population Apoptotic (%) [10]: 44%
Population Fragmented Nuclei (%) [10]: 11%
Population Healthy Nuclei (%) [10]: 82%
Population Hoechst High Intensity Objects (%) [10]: 4%
Population Membrane Permeable-Phenotype (%) [10]: 3%
Population Mitochondria Different-Phenotype (%) [10]: 23%
Population Mitotic Cells (%) [10]: 55%
Population Normal (%) [10]: 95%
Population Pyknosed Nuclei (%) [10]: 6%
Population Tubulin-Different-Phenotype (%) [10]: 11%
Total Cell Count [10]: 490
Population Apoptotic (%) [11]: 38%
Population Fragmented Nuclei (%) [11]: 16%
Population Healthy Nuclei (%) [11]: 77%
Population Hoechst High Intensity Objects (%) [11]: 6%
Population Membrane Permeable-Phenotype (%) [11]: 1%
Population Mitochondria Different-Phenotype (%) [11]: 31%
Population Mitotic Cells (%) [11]: 61%
Population Normal (%) [11]: 93%
Population Pyknosed Nuclei (%) [11]: 6%
Population Tubulin-Different-Phenotype (%) [11]: 28%
Total Cell Count [11]: 883
Population Fragmented Nuclei (%) [12]: 13%
Population Healthy Nuclei (%) [12]: 79%
Population Hoechst High Intensity Objects (%) [12]: 4%
Population Membrane Permeable-Phenotype (%) [12]: 0%
Population Mitochondria Different-Phenotype (%) [12]: 37%
Population Normal (%) [12]: 95%
Population Tubulin-Different-Phenotype (%) [12]: 26%
Total Cell Count [12]: 758

From ChEMBL document CHEMBL5058577, “EUbOPEN Chemogenomics Library 2 (Multiplex)” (2022)
